Calls of active or inactive are those of the source. No cut-off for these calls is given here.
Columns and labels:
Mus musculus [1] = species: Mus musculus; experiment: Righting ability was determined in mice […] rapid rolling (aroused); assay type: functional
In short: (§1)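 Male Simonsen (ICR) fBR mice, 18-24 g, groups of ten, dosed with aqueous compound. Righting ability checked before (unaroused) and after (aroused) rapid rolling in the hand; ED50 by Litchfield-Wilcoxon method.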

Mus musculus [2] = species: Mus musculus; experiment: Righting ability was determined in mice before rapid rolling (unaroused); assay type: functional; in short: as §1
[3] = Lethal dose in mouse, in groups of ten; assay type: toxicity, organism-based; conditions: in vivo
[4] = HPLC capacity factor (k'); assay type: ADME
Mus musculus [5] = species: Mus musculus; experiment: Mouse behavior activity was determined; Depressant-Stimulant.; assay type: functional, organism-based
In short: (§2)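 Male Simonsen (ICR) fBR mice, 18-24 g, groups of three, given 3, 10, 30, 100, 300 or 1000 mg/kg ip as aqueous solution and observed for behavioral profile; deaths followed up to 7 days.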

Mus musculus [6] = species: Mus musculus; experiment: Compound was evaluated for maximal electroshock antagonism (MES) against mice; assay type: functional
In short: (§3)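 Male HLa (ICR) BR mice, groups of eight to ten, dosed ip (aqueous solution) 15 min before transcorneal electroshock (50 mA, 0.2 s). End point: abolition of tonic hind-limb extension; quantal ED50 by Litchfield-Wilcoxon.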

Mus musculus [7] = experiment: Compound was evaluated in vivo for reserpine hypothermia after oral administration in mouse. Minimum active dose was reported, with the percent reversal at 10 mg/kg in parenthesis; I=inactive; assay type: functional, organism-based; parameters: dose 10 mg/kg
In short: (§4)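 Male HLa (ICR) BR mice, 18-24 g, in groups of eight; reserpine 5 mg/kg ip given 2 h before oral test compound as aqueous solution. Rectal temperature taken hourly; 1-4-h hypothermia assessed by analysis of variance.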

Mus musculus [8] = species: Mus musculus; experiment: Compound was evaluated for maximal electroshock antagonism (MES) against mice; I=inactive; assay type: functional, organism-based; in short: as §3
Mus musculus [9] = species: Mus musculus; experiment: Mouse behavior activity was determined; Dwk= Depressant(Weak); assay type: functional, organism-based; in short: as §2
Mus musculus [10] = species: Mus musculus; experiment: Evaluated for antagonism of reserpine induced hypothermia; assay type: functional; in short: as §4
Mus musculus [11] = species: Mus musculus; experiment: Mouse behavior activity was determined; Depressant.; assay type: functional, organism-based; in short: as §2
Mus musculus [12] = species: Mus musculus; experiment: Compound was evaluated for antagonism of reserpine induced hypothermia.; assay type: functional; in short: as §4
Mus musculus [13] = experiment: Evaluated in vivo for reserpine hypothermia after oral administration in mouse. Minimum active dose was reported; Inactive; assay type: functional, organism-based; in short: as §4
Mus musculus [14] = experiment: Compound was evaluated for maximal electroshock antagonism (MES) against mice; Inactive at 30 mg/kg; assay type: functional, organism-based; parameters: dose 30 mg/kg; in short: as §3
Mus musculus [15] = species: Mus musculus; experiment: Mouse behavior activity was determined; Inactive; assay type: functional, organism-based; in short: as §2
Mus musculus [16] = species: Mus musculus; experiment: Compound was evaluated for maximal electroshock antagonism (MES) against mice; Inactive; assay type: functional, organism-based; in short: as §3
Mus musculus [17] = species: Mus musculus; experiment: Mouse behavior activity was determined; Depressant; assay type: functional, organism-based; in short: as §2
Mus musculus [18] = species: Mus musculus; experiment: Compound was evaluated for maximal electroshock antagonism (MES) against mice;I= Inactive; assay type: functional, organism-based; in short: as §3
Mus musculus [19] = species: Mus musculus; experiment: Mouse behavior activity was determined; D=Depressant; assay type: functional, organism-based; in short: as §2
Mus musculus [20] = species: Mus musculus; experiment: Evaluated for antagonism of reserpine induced hypothermia;I= Inactive; assay type: functional, organism-based; in short: as §4
Mus musculus [21] = species: Mus musculus; experiment: Mouse behavior activity was determined; Depressant-Stimulant; assay type: functional, organism-based; in short: as §2
Mus musculus [22] = species: Mus musculus; experiment: Compound was evaluated for antagonism of reserpine induced hypothermia;I= Inactive.; assay type: functional, organism-based
In short: (§5)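 Male HLa (ICR) BR mice (18-24 g), groups of eight, dosed ip with 5 mg/kg reserpine 2 h before oral test compound given as aqueous solution. Rectal temperature measured hourly; 1-4-h thermia assessed by analysis of variance.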

Mus musculus [23] = experiment: Compound was evaluated in vivo for reserpine hypothermia after oral administration in mouse. Minimum active dose was reported, with the percent reversal at 10 mg/kg in parenthesis.; assay type: functional; in short: as §5
Mus musculus [24] = species: Mus musculus; experiment: Mouse behavior activity was determined; D = Depressant; assay type: functional, organism-based
In short: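 Male Simonsen (ICR) fBR mice (18-24 g) given 3, 10, 30, 100, 300 or 1000 mg/kg ip as aqueous solution and observed for behaviour in groups of three.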

[25] = Compound was evaluated for lethal dose in mouse in groups of ten (values in parentheses indicates 95% confidence limits); assay type: toxicity, organism-based; conditions: in vivo
Mus musculus [26] = species: Mus musculus; experiment: Mouse behavior activity was determined; Dwk=Depressant (Weak); assay type: functional, organism-based; in short: as §2
Mus musculus [27] = experiment: Compound was evaluated in vivo for reserpine hypothermia after oral administration in mouse. Minimum active dose was reported, with the percent reversal at 10 mg/kg; I=inactive; assay type: functional, organism-based; parameters: dose 10 mg/kg; in short: as §4
Mus musculus [28] = species: Mus musculus; experiment: Compound was evaluated for antagonism of reserpine induced hypothermia; I=inactive; assay type: functional, organism-based; in short: as §4
Mus musculus [29] = species: Mus musculus; experiment: Mouse behavior activity was determined; Stimulant-Depressant Weak; assay type: functional, organism-based; in short: as §2
Mus musculus [30] = species: Mus musculus; experiment: Mouse behavior activity was determined;D= Depressant.; assay type: functional, organism-based
Mus musculus [31] = species: Mus musculus; experiment: Compound was evaluated for antagonism of reserpine induced hypothermia;. 5-2.5 excessive variability.; assay type: functional, organism-based; in short: as §4
Mus musculus [32] = experiment: Compound was evaluated in vivo for reserpine hypothermia after oral administration in mouse.; assay type: functional; in short: as §4
Mus musculus [33] = species: Mus musculus; experiment: Righting ability was determined in mice after rapid rolling (aroused); assay type: functional; in short: as §1
Mus musculus [34] = experiment: Evaluated in vivo for reserpine hypothermia after oral administration in mouse. Minimum active dose was reported; 10-30% reduction; assay type: functional, organism-based; in short: as §4
Mus musculus [35] = species: Mus musculus; experiment: Mouse behavior activity was determined; Dwk=Depressant Weak; assay type: functional, organism-based; in short: as §2
Mus musculus [36] = species: Mus musculus; experiment: Mouse behavior activity was determined; S-D=Stimulant-Depressant; assay type: functional, organism-based; in short: as §2
Mus musculus [37] = experiment: Compound was evaluated in vivo for reserpine hypothermia after oral administration in mouse. Minimum active dose was reported; rigidity was potentiated by compound.; assay type: functional, organism-based; in short: as §4

With CC(C)OC(=O)NC1=NC(c2ccccc2F)CN1C (configuration not stated) the Loss of righting reflex (Mus musculus [1]) was 55 mg/kg, the Loss of righting reflex (Mus musculus [2]) was 11 mg/kg and the LD50 [3] was 700 mg/kg. The “Log k'” value [4] was 0.77, the Mouse behavior activity (Mus musculus [5]) was “Depressant-Stimulant” and the ED50 (Mus musculus [6]) was 23 mg/kg.
In the case of COC(=O)NC1=NC(c2ccc(C=O)cc2)CN1C (configuration not stated), the ED50 (Mus musculus [7]) was “inactive”, the ED50 (Mus musculus [8]) was “inactive” and the LD50 [3] was greater than 300 mg/kg. The Mouse behavior activity (Mus musculus [9]) was “Depressant - weak”, the “Log k'” value [4] was -0.53 and the HYPO (Mus musculus [10]) was greater than 0.5 mg/kg.
In the case of COC(=O)NC1=NC(c2ccccc2Cl)CN1C (configuration not stated), the Loss of righting reflex (Mus musculus [1]) was 92 mg/kg, the Loss of righting reflex (Mus musculus [2]) was 49 mg/kg and the LD50 [3] was 238 mg/kg. The “Log k'” value [4] was 0.51, the Mouse behavior activity (Mus musculus [11]) was “Depressant” and the ED50 (Mus musculus [6]) was 28 mg/kg.
With CCOC(=O)NC1=NC(c2cccc(F)c2)CN1C (configuration not stated) the HYPO (Mus musculus [12]) was less than 0.5 mg/kg, the ED50 (Mus musculus [13]) was “inactive” and the “Log k'” value [4] was 0.51. For the same compound, the ED50 (Mus musculus [14]) was “inactive”.
For COC(=O)NC1=NC(c2ccc(CO)cc2)CN1C (configuration not stated), the LD50 [3] was greater than 1000 mg/kg, the ED50 (Mus musculus [13]) was “inactive” and the “Log k'” value [4] was -0.76. For the same compound, the HYPO (Mus musculus [10]) was less than 0.5 mg/kg, the Mouse behavior activity (Mus musculus [15]) was “inactive” and the ED50 (Mus musculus [16]) was “inactive”.
With COC(=O)NC1=NC2(CCc3ccccc32)CN1 (configuration not stated) the Mouse behavior activity (Mus musculus [17]) was “Depressant”, the Loss of righting reflex (Mus musculus [2]) was 200 mg/kg and the LD50 [3] was 700 mg/kg. The “Log k'” value [4] was 0.3 and the ED50 (Mus musculus [6]) was 75 mg/kg.
In the case of CCOC(=O)NC1=NC(c2cccc(Br)c2)CN1 (configuration not stated), the “Log k'” value [4] was 0.77, the HYPO (Mus musculus [10]) was less than 0.5 mg/kg and the ED50 (Mus musculus [18]) was “inactive”.
With COC(=O)NC1=NC(c2ccccc2SC)CN1C (configuration not stated) the Mouse behavior activity (Mus musculus [19]) was “Depressant”, the Loss of righting reflex (Mus musculus [2]) was 70 mg/kg and the LD50 [3] was 200 mg/kg. The “Log k'” value [4] was 0.63, the HYPO (Mus musculus [20]) was “inactive” and the ED50 (Mus musculus [16]) was “inactive”.
For CC(C)OC(=O)NC1=NC(c2ccccc2Cl)CN1C (configuration not stated), the Mouse behavior activity (Mus musculus [21]) was “Depressant-Stimulant”, the Loss of righting reflex (Mus musculus [1]) was 67 mg/kg and the Loss of righting reflex (Mus musculus [2]) was 46 mg/kg. The LD50 [3] was 700 mg/kg, the “Log k'” value [4] was 1.08 and the ED50 (Mus musculus [6]) was 35 mg/kg.
In the case of CNC1=Nc2ccc(Cl)cc2C(c2ccccc2)=[N+]([O-])C1 [CHLORDIAZEPOXIDE], the HYPO (Mus musculus [22]) was “inactive”, the ED50 (Mus musculus [23]) was 5 mg/kg and the Loss of righting reflex (Mus musculus [1]) was 140 mg/kg. The Loss of righting reflex (Mus musculus [2]) was 53 mg/kg, the Mouse behavior activity (Mus musculus [24]) was “Depressant” and the LD50 [25] was 254 mg/kg.
In the case of COC(=O)NC1=NC(c2ccc(OC(C)=O)cc2)CN1C (configuration not stated), the Mouse behavior activity (Mus musculus [26]) was “Depressant - weak”, the ED50 (Mus musculus [8]) was “inactive” and the LD50 [3] was 700 mg/kg. The ED50 (Mus musculus [27]) was “inactive”, the “Log k'” value [4] was 0.2 and the HYPO (Mus musculus [28]) was “inactive”.
With CCOC(=O)NC1=NC(c2ccc(O)cc2)CN1C(C)C (configuration not stated) the LD50 [3] was 200 mg/kg, the “Log k'” value [4] was 0.7 and the Mouse behavior activity (Mus musculus [29]) was “Stimulant-Depressant Weak”. The HYPO (Mus musculus [20]) was “inactive” and the ED50 (Mus musculus [16]) was “inactive”.
In the case of COC(=O)NC1=NC(c2cccc(C)c2)CN1 (configuration not stated), the Mouse behavior activity (Mus musculus [30]) was “Depressant”, the HYPO (Mus musculus [31]) was “excessive variability” and the Loss of righting reflex (Mus musculus [2]) was 100 mg/kg. For the same compound, the LD50 [3] was 500 mg/kg, the ED50 (Mus musculus [32]) was 51 mg/kg and the “Log k'” value [4] was 0.26. The ED50 (Mus musculus [6]) was 100 mg/kg and the Loss of righting reflex (Mus musculus [33]) was 157 mg/kg.
With CCOC(=O)NC1=NC(c2ccc(C(C)C)cc2)CN1 (configuration not stated) the ED50 (Mus musculus [34]) was 10-30% reduction, the LD50 [3] was 200 mg/kg and the Mouse behavior activity (Mus musculus [35]) was “Depressant - weak”. The “Log k'” value [4] was 1.3, the HYPO (Mus musculus [20]) was “inactive” and the ED50 (Mus musculus [16]) was “inactive”.
With COC(=O)NC1=NC(c2ccc(O)cc2)CN1 (configuration not stated) the LD50 [3] was 700 mg/kg, the Mouse behavior activity (Mus musculus [15]) was “inactive” and the ED50 (Mus musculus [16]) was “inactive”.
For COC(=O)NC1=NC(c2ccccc2)CN1C (configuration not stated), the Mouse behavior activity (Mus musculus [36]) was “Stimulant-Depressant”, the LD50 [3] was 200 mg/kg and the “Log k'” value [4] was 0.06. The P (Mus musculus [37]) was “rigidity was potentiated by compound” and the ED50 (Mus musculus [6]) was 107 mg/kg.

From ChEMBL document CHEMBL1122650, “Synthesis and central nervous system properties of 2-[(alkoxycarbonyl)amino]-4(5)-phenyl-2-imidazolines” (J Med Chem, 1984)
